Laboratory results reported in ChEMBL document CHEMBL4033777, “Next-Generation Hypoxic Cell Radiosensitizers: Nitroimidazole Alkylsulfonamides” (J Med Chem, 2018).
≈ marks a conversion by molar mass, not a printed value.

Tests used:
[1] = Solubility of the compound in alphaMEM containing 5% FCS and 1% DMSO by HPLC analysis; format: physicochemical
Method in brief: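 Saturated drug solutions were incubated at 37 °C in αMEM with 5% FCS and 1% DMSO. Dissolved drug was quantified by HPLC.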

HCT-116 [2] = assay: Cytotoxicity against human HCT116 cells incubated for 4 hrs under anaerobic condition measured after 5 days by sulforhodamine B assay; format: functional, cell-based
Method in brief: (§1)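 STR-authenticated, mycoplasma-free HCT116 cells in αMEM + 5% FCS were seeded at 700 cells/well and allowed 2 h to attach. Drug was added from DMSO stocks (<1% DMSO) in serial 3-fold dilutions for 4 h, oxic or anoxic (Pd-catalyst anaerobic chamber, medium pre-equilibrated ≥3 days). After washing, cells regrew for 5 days before SRB staining and IC50 determination.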

HCT-116 [3] = assay: Hypoxic cytotoxicity ratio of IC50 for human HCT116 cells under oxic condition to IC50 for human HCT116 cells under anoxic condition
Method in brief: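 HCT116 cells, 700 per well and attached 2 h, got a 4 h exposure to 3-fold serial dilutions (<1% DMSO) under air or in a Pd-catalyst anaerobic chamber with pre-equilibrated medium. Cells were washed, regrown 5 days, and stained with sulforhodamine B to give IC50. HCR = oxic IC50 / anoxic IC50.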

HCT-116 [4] = assay: (§2) Hypoxia radiosensitization activity in human HCT116 cells assessed as survival ratio by measuring ratio of cell survival with 15 Gy radiation in absence to presence of compound at anoxic IC50 preincubated for 1 hr followed by 15 Gy irradiation measured after 10 days by methylene blue staining-based cell counting method; format: functional
Method in brief: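 Anoxic HCT116 cells were seeded at 10^5/well and treated at the anoxic IC50 concentration for 1 h at room temperature. They were irradiated with 15 Gy (60Co, ~2 Gy/min) in a sealed steel box, then plated clonogenically. Colonies of >50 cells were counted […]. SR15 = survival with radiation / survival with drug + radiation.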

HCT-116 [5] = assay: Cytotoxicity against human HCT116 cells incubated for 4 hrs under aerobic condition measured after 5 days by sulforhodamine B assay; format: cell-based; method in brief: as §1
HCT-116 [6] = assay: Cytotoxicity against human HCT116 cells at anoxic IC50 incubated for 1 hr at 21 degC by clonogenic survival assay; settings: hct-116, 1 h
HCT-116 [7] = assay: (§3) Hypoxia radiosensitization activity in human HCT116 cells assessed as sensitizer enhancement ratio by measuring ratio of radiation dose for 1% survival in absence to presence of compound at 0.08 mM preincubated for 1 hr followed by irradiation measured after 10 days by methylene blue staining-based cell counting method; format: functional
HCT-116 [8] = assay: as §3, with “method relative to misonidazole” for “method”; format: functional
HCT-116 [9] = assay: as §2, with “with” for “with 15 Gy”, “0.08 mM” for “anoxic IC50”, “6 to 29” for “15”; format: functional
HCT-116 [10] = assay: as §2, with “with” for “with 15 Gy”, “0.08 mM” for “anoxic IC50”, “6 to 29” for “15”, “method relative to misonidazole” for “method”; format: functional
[11] = Electrophilicity of the compound in pH 7 phosphate buffer assessed as one-electron reduction potential
Method in brief: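 The one-electron reduction potential was set by pulse radiolysis equilibria at pH 7.0 (2.5 mM phosphate), established within 20 µs against benzylviologen, methylviologen or triquat. ΔE came from equilibrium constants via the Nernst equation, at three concentration ratios and 22 ± 2 °C.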

Mus musculus = assay: Drug level in NIH-III mouse assessed as maximum achievable dose at 10 ml/kg, iv; format: ADME; settings: in vivo
Method in brief: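 Non-tumor-bearing female NIH-III mice (~20 g) received freshly prepared solutions i.v. at 10 mL/kg in 0.9% saline with 1% DMSO, or saline with 2 molar equivalents NaHCO3 for phosphate prodrugs. MAD was the maximum dose that dissolved in the injection volume.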

HCT-116 [12] = assay: In vivo hypoxia radiosensitization activity in human HCT116 cells xenografted in NIH-III mouse assessed as survival ratio by measuring ratio of cell survival with 12.5 Gy radiation in absence to presence of compound at 2.20 mmol/kg, iv pretreated as single dose for 10 mins followed by irradiation measured after 18 hrs by excision assay; format: functional
Plasma = assay: Cmax in plasma of NIH-III mouse xenografted with human HCT116 cells at 2.20 mmol/kg, iv administered as single dose by HPLC analysis; format: ADME, organism-based; design: dose 2.2 mmol/kg, route intravenous; settings: in vivo
Method in brief: (§4)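 Female NIH-III mice bearing subcutaneous HCT116 xenografts (10^6 cells inoculated). At ca. 300 mm3 tumor size, a single i.v. dose was given at the MAD or 75% of the MTD. Vehicle was 0.9% saline with 1% DMSO, or saline with 2 molar equivalents NaHCO3 for phosphate prodrugs. Plasma and tumor were sampled at multiple times by cardiac puncture and excision, assayed by HPLC, and analysed noncompartmentally.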

[13] = Tmax in plasma of NIH-III mouse xenografted with human HCT116 cells at 2.20 mmol/kg, iv administered as single dose by HPLC analysis; format: ADME, organism-based; settings: 2.2 mmol/kg
Method in brief: (§5)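 Female NIH-III mice bearing subcutaneous HCT116 tumors (10^6 cells; ~300 mm3) got a single i.v. dose at the MAD or 75% of the MTD. Vehicle was saline with 1% DMSO, or saline with 2 equivalents of NaHCO3 for the phosphates. Plasma and tumor were sampled at multiple times by cardiac puncture and excision, drug was measured by HPLC, and Tmax came from noncompartmental analysis.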

[14] = Cmax in tumor of NIH-III mouse xenografted with human HCT116 cells at 2.20 mmol/kg, iv administered as single dose by HPLC analysis; format: ADME, organism-based, Neoplasm; design: dose 2.2 mmol/kg, route intravenous; settings: in vivo; method in brief: as §4
[15] = Tmax in tumor of NIH-III mouse xenografted with human HCT116 cells at 2.20 mmol/kg, iv administered as single dose by HPLC analysis; format: ADME, organism-based, Neoplasm; settings: 2.2 mmol/kg; method in brief: as §5
HCT-116 [16] = assay: as §3, with “2.1” for “0.08”; format: functional
HCT-116 [17] = assay: as §3, with “2.1” for “0.08”, “method relative to misonidazole” for “method”; format: functional
HCT-116 [18] = assay: as §2, with “with” for “with 15 Gy”, “2.1 mM” for “anoxic IC50”, “6 to 29” for “15”; format: functional

Compound	solubility [1] [mM]	IC50 (HCT-116 [2]) [mM]	Ratio IC50 (HCT-116 [3])	Ratio (HCT-116 [4])	IC50 (HCT-116 [5]) [mM]	Activity (HCT-116 [6])	also measured
O=C(O)CCNS(=O)(=O)Cn1ccnc1[N+](=O)[O-]	72.1 (≈ 20100 µg/mL)	4.4	1	2	0.38 to 4.8	Non-Toxic	–
O=[N+]([O-])c1nccn1CS(=O)(=O)NCCN1CCOCC1	450 (≈ 144000 µg/mL)	0.08	50	10.5	0.38 to 4.8	Non-Toxic	Ratio (HCT-116 [7]): 1.28; fold change (FC) (HCT-116 [8]): 0.89; Ratio (HCT-116 [9]): 3.9; fold change (FC) (HCT-116 [10]): 0.51
COCCNS(=O)(=O)Cn1ccnc1[N+](=O)[O-]	–	–	–	–	0.38 to 4.8	Non-Toxic	Ratio (HCT-116 [9]): 2.9; fold change (FC) (HCT-116 [10]): 0.78
Cc1ncc([N+](=O)[O-])n1CCS(=O)(=O)N1CCN(C)CC1	14.5 (≈ 4600 µg/mL)	1.6	0.6	1.8	–	Non-Toxic	–
COCCNS(=O)(=O)CCn1cnc([N+](=O)[O-])c1	16 (≈ 4450 µg/mL)	> 5.3	–	9	–	Non-Toxic	Activity [11]: -538 mV
O=[N+]([O-])c1cncn1CCS(=O)(=O)NCCOP(=O)(O)O	–	–	–	–	–	–	Drug uptake (Mus musculus): 2.2 mmol/kg; Ratio (HCT-116 [12]): 2.6
O=[N+]([O-])c1nccn1CS(=O)(=O)NCCN1CCCC1	16.1 (≈ 4880 µg/mL)	0.011	96	1.7	0.38 to 4.8	Non-Toxic	–
O=[N+]([O-])c1cn(CS(=O)(=O)NCCN2CCOCC2)cn1	–	3.3	1.3	7	–	Non-Toxic	–
O=[N+]([O-])c1nccn1CCS(=O)(=O)NCCOP(=O)(O)O	–	–	–	–	–	–	Drug uptake (Mus musculus): 2.2 mmol/kg; Cmax (Plasma): 1140 µM; Tmax [13]: 10 min; Cmax [14]: 390 µM; Tmax [15]: 10 min; Ratio (HCT-116 [12]): 2.9
O=[N+]([O-])c1cn(CCS(=O)(=O)NCCO)cn1	> 100	10.9	1	6.3	–	Non-Toxic	–
O=[N+]([O-])c1cn(CS(=O)(=O)NCCO)cn1	–	> 6	<0.5	–	–	–	–
O=[N+]([O-])c1cncn1CS(=O)(=O)NCCN1CCOCC1	–	2.1	1.4	60	–	Non-Toxic	Ratio (HCT-116 [16]): 1.43; fold change (FC) (HCT-116 [17]): 1.01; Ratio (HCT-116 [18]): 8.2
